# Compound activity: PubChem BioAssay, Sanford-Burnham Center for Chemical Genomics
# SENP6 block – inhibitors of human SENP6 protease | 330,000 tested, 1.8% active | Q9GZR1 | AID 2599 | inhibition, % at 10 µM | Recombinant SENP6 catalytic domain, aminoluciferin luminescence;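 active = inhibition above about 50% at the single tested dose, limit read from the data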;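 note: plate controls were DMSO wells with enzyme for no effect and DMSO wells lacking enzyme for full effect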
# SENP1 inh – blocks the human SENP1 SUMO protease catalytic domain; inhibition, % at 10 µM; 360,000 tested, 0.21% active; Q9P0U3; AID 624204; recombinant SENP1 catalytic domain, CyPet-SUMO1-YPet FRET cleavage;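 active = inhibition at least 30% at 10 µM, raw YFP signal under a set limit, fluorescence ratio 0.5 to 1.5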;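 note: 0% = enzyme with DMSO and 100% = no enzyme wells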
#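 Test system: human SENP1 catalytic domain; medium: Tris pH 8 buffer plus EDTA, NaCl, BME, BSA, NP40, catalase; incubation: 50 min reaction at room temperature; technique: FRET, CFP and YFP emission; controls: no-enzyme low control and enzyme-plus-DMSO high control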
# SENP8 block-1 – blocks human SENP8 cleavage of Nedd8 substrate; recombinant SENP8, Nedd8 substrate fluorescence; inhibition, % at 20 µM; 360,000 tested, 0.64% active; in the data active = inhibition mostly above about 40%, no sharp cut-off; inactive = mostly below about 27%
# SENP8 block-2 – blocks the human protease SENP8; Q96LD8; purified SENP8, Z-RLRGG-aminoluciferin cleavage, luminescence; inhibition, % at 10 µM; 330,000 tested, 1.2% active; AID 2540; in the data active = inhibition above about 50%
# SENP7 block – blocks the human protease SENP7. Q9BQF6. recombinant SENP7, Z-RLRGG-aminoluciferin luminescence, 40 min. inhibition, % at 5 µM. 330,000 tested, 1.5% active. AID 434973;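 active = inhibition above about 50% at the single test dose, limit read from the data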;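 note: plate controls were DMSO with enzyme for no effect and no enzyme buffer wells for full effect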
# Target sequence (Q9BQF6 706-1050 limits assumed): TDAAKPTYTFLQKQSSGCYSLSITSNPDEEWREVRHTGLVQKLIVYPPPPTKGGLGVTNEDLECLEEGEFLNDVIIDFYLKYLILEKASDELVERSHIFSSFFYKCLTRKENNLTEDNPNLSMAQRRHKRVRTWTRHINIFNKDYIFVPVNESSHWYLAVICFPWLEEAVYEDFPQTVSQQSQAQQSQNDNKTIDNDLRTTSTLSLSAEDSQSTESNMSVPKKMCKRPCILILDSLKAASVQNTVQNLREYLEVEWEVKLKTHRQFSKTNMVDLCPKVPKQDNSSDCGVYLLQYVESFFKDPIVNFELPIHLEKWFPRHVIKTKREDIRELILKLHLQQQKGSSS
# NRP1-CendR mod – NRP-1/CendR interaction modulation. FAM-RPARPAR peptide binding to NRP-1, fluorescence polarization. inhibition, % at 25 µM. 360,000 tested, 0.85% active;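 active = inhibition or corrected inhibition above about 18%, plus a signal ratio from 0.5 to 1.5, limit read from the data, passing the limit was not always enough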
# SENP8 inh conf – confirmation of human SENP8 protease inhibitors; shares compounds with SENP8 block-1; purified SENP8, Nedd8-AMC/pro-Nedd8 cleavage fluorescence, 30 min; inhibition, % at 25 µM; 1,400 tested, 15% active; in the data active = inhibition mostly above about 39%, no sharp cut-off; inactive = mostly below about 34%
# SENP1 conf – SENP1 (human) inhibition, single concentration confirmation. AID 651678. recombinant SENP1, CyPet-SUMO1-YPet FRET cleavage. 520 tested, 34% active. inhibition, % at 10 µM. shares compounds with SENP1 inh; in the data active = inhibition mostly above about 35%, no sharp cut-off; inactive = mostly below about 32%;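 note: 0% = enzyme with DMSO and 100% = no enzyme control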
# SENP1 kin conf – confirmation of human SENP1 SUMO protease inhibitors, kinetic; shares compounds with SENP1 inh; recombinant SENP1, CyPet-SUMO1-YPet FRET kinetic cleavage; inhibition, % at 10 µM; 520 tested, 26% active; in the data active = inhibition mostly above about 32%, no sharp cut-off; inactive = mostly below about 29%;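 note: 0% = DMSO with enzyme and 100% = no enzyme substrate only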
# * hit, by the source's call; / = not tested or not shown. In the library only some 3.3% were active in any assay of this set; here they are far more common.
SMILES,SENP6 block,SENP1 inh,SENP8 block-1,SENP8 block-2,SENP7 block,NRP1-CendR mod,SENP8 inh conf,others
Oc1cccc2nc3ccccc3nc12,1,0,22*,-13,14,-6,17,
CCOC(=O)[C@]12Cc3cc(Cl)ccc3[C@H]1N(C(C)C)C(=O)c1ccccc12,/,1,3,/,/,12,/,
O=C(CCC(=O)N1C[C@H]2C[C@@H](C1)c1cccc(=O)n1C2)NCc1ccccc1,-19,5,21,-2,-3,5,/,
Cc1cc(/C=C2\C(=O)NC(=O)N(C)C2=O)c(C)n1-c1ccc2c(c1)OCO2,-10,35*,5,-12,-7,2,/,SENP1 conf=-21;SENP1 kin conf=19
O=C(CCC(=O)N1C[C@H]2C[C@@H](C1)c1cccc(=O)n1C2)NCc1cccc(C(F)(F)F)c1,-3,1,50*,0,-5,-4,6,
Cc1ccc(NC(=O)[C@@H](NC(=O)N2C[C@H]3C[C@@H](C2)c2cccc(=O)n2C3)C(C)C)cc1,-11,2,56*,1,-7,1,17,
CCN1CCN(S(=O)(=O)c2ccc(Cl)nc2)CC1,19,-1,44*,6,0,28*,12,
CCN1CCN(C(=O)COc2ccc(S(=O)(=O)N3CCOCC3)cc2Cl)CC1,-27,4,8,-11,-9,10,/,
CC1OC(OC2C=C3CCC4C(CCC5(C)C(c6ccc(=O)oc6)CCC45O)C3(C)CC2)C(O)C(OC2OC(CO)C(O)C(O)C2O)C1O (stereo not drawn),/,1,21,/,/,7,/,
O=[N+]([O-])c1ccc(NCc2ccc(Cl)cc2)c2ccncc12,26,-45,43*,16,13,2,37,
CN1[C@@H]2CC[C@H]1CC(OC1c3ccccc3CCc3ccccc31)C2 (stereo partly drawn),-12,1,4,2,9,-28,/,
C/C=C1/CN2[C@@H]3C4CO[C@@H]3c3c([nH]c5cc(OC)ccc35)[C@@H]2CC14 (stereo partly drawn),-11,0,40*,-14,-11,-2,9,
O=c1[nH]c(=S)[nH]c(O)c1N=Nc1cc(S(=O)(=O)Nc2ccc(Cl)cc2)ccc1Cl,17,5,41*,6,-2,-4,11,
CC1(C)CC(=O)CC(C)(C)N1O,/,2,21,/,/,0,/,
COc1cccc(N=Nc2c(O)[nH]c(=S)[nH]c2=O)c1,49,12,51*,24,29,-25,22,
CCOC(=O)[C@]12Cc3cc(Cl)ccc3[C@H]1N(C1CCCCC1)C(=O)c1ccccc12,/,-2,5,/,/,11,/,
CCOc1ccc(NC(=O)N2C[C@H]3C[C@@H](C2)c2cccc(=O)n2C3)cc1,0,3,42*,-1,-3,0,9,
COc1ccc(-n2nnnc2C(c2cccc3ccccc23)N2CCC3(CC2)C(=O)NCN3c2ccccc2)cc1 (stereo not drawn),/,0,26,/,/,0,/,
Nc1cccc2c1Cc1cc([N+](=O)[O-])ccc1-2,/,73*,25,/,/,-2,/,SENP1 conf=0;SENP1 kin conf=0
Cc1cc(C(=O)OCC(=O)Nc2ccccc2F)c(C)n1C1CC1,4,-4,-1,-18,-9,-9,/,
COC1C(OC(=O)c2ccc(C)[nH]2)C(O)C(Oc2ccc3c(O)c(NC(=O)c4ccc(O)c(CC=C(C)C)c4)c(=O)oc3c2Cl)OC1(C)C (stereo not drawn),24,2,40*,23,-4,-74,0,
CCCCCN1C(=O)c2cc(OC)ccc2[C@@]2(C(=O)OCC)Cc3cc(Cl)ccc3[C@@H]12,/,0,-11,/,/,-5,/,
CC1CN1P(=O)(Oc1ccc2ccccc2c1)N1CC1C (stereo not drawn),/,2,-4,/,/,14,/,
CN(Cc1cccc(-c2ccncc2)c1)C(=O)Oc1ccc([N+](=O)[O-])cc1,/,1,11,/,/,-6,/,
Cc1ccc(CN2CCC3CCC(C3)C2)c(O)c1 (stereo not drawn),/,0,7,/,/,-2,/,
COc1cccc2c1cc([N+](=O)[O-])c1c(C(=O)O)cc3c(c12)OCO3,/,-1,42*,/,/,12,21,
O=C(NC1(C(F)(F)F)Oc2ccc(Cl)cc2O1)N1CCC2(CC1)OCCO2 (stereo not drawn),25,1,40*,1,7,-1,17,
CCOC(=O)[C@]12Cc3ccccc3[C@H]1N(CCC(=O)OC)C(=O)c1cc(OC)ccc12,/,-2,5,/,/,-13,/,
O=c1ccc2c(O)c3ccoc3cc2o1,-1,-1,48*,-15,-10,-6,4,
O=c1[nH]c2ccccc2n1C1CCN(Cc2ccc(-c3[nH]c4cc5ncnc5cc4nc3-c3ccccc3)cc2)CC1,/,-3,-421,/,/,-17,/,
